{"source": "ChEMBL document CHEMBL1128284", "about": "“Synthesis and in vitro activity of 17 beta-(N-alkyl/arylformamido)- and 17 beta-[(N-alkyl/aryl)alkyl/arylamido]-4-methyl-4-aza-3-oxo-5 alpha-androstan-3-ones as inhibitors of human 5 alpha-reductases and antagonists of the androgen receptor” (J Med Chem, 1995)", "key": {"[1]": {"biological_target": "T1, 3-oxo-5-alpha-steroid 4-dehydrogenase 2 (Homo sapiens, UniProt P31213)", "T1 sequence (P31213 whole entry)": "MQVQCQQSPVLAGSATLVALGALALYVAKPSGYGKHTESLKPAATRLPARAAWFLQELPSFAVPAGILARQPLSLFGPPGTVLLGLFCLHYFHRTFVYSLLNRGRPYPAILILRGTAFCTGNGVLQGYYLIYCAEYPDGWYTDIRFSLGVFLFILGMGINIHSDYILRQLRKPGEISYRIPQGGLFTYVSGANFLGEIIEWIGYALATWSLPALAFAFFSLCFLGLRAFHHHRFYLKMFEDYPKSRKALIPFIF", "experiment": "In vitro inhibition of human steroid 5-alpha-reductase type 2 in SW-13-transfected cells", "assay_type": "cell-based", "procedure,_shortened": "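Homogenate of SW-13 cells transfected with human type II 5α-reductase cDNA; 5 nM [3H]androstenedione, 500 μM NADPH, 50 mM Tris HCl pH 7.5 with 20% glycerol, 1 mM EDTA; 60 min, 37 °C. Ether extraction with steroid carriers, TLC, radioactivity counted; androstanedione formed as % of control.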"}, "[2]": {"biological_target": "T2, 3-oxo-5-alpha-steroid 4-dehydrogenase 1 (Homo sapiens, UniProt P18405)", "T2 sequence (P18405 whole entry)": "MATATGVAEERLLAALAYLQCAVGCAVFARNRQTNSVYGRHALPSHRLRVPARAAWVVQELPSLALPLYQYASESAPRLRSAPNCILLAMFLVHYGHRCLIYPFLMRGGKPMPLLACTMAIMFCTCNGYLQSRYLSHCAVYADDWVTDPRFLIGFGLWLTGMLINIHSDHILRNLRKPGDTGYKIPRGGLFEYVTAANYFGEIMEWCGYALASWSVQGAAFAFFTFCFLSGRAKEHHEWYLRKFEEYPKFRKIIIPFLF", "experiment": "In vitro inhibition of human steroid 5-alpha-reductase type I in Du-145 cells", "assay_type": "cell-based", "procedure,_shortened": "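Intact DU-145 cells (passages 60–90), 100000 cells/well, adhered 24 h; compounds in ethanol diluted in DMEM/2% charcoal-adsorbed FBS with 5 nM [3H]androstenedione, 24 h at 37 °C, 5% CO2. Ether extraction, TLC, radioactivity; androstanedione, androsterone, epiandrosterone formed as % of control.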"}}, "note": "pIC50: −log10 of the molar value.", "data": [{"smiles": "CCCCCN(C=O)[C@H]1CCC2C3CC[C@H]4N(C)C(=O)CC[C@]4(C)C3CC[C@@]21C", "note": "(stereo partly specified)", "values": [{"measurement": "pIC50", "setting": "[1]", "result": "< 7.00"}, {"measurement": "pIC50", "setting": "[2]", "result": 9.04}]}, {"smiles": "CCCCN(C(C)=O)[C@H]1CCC2C3CC[C@H]4N(C)C(=O)CC[C@]4(C)C3CC[C@@]21C", "note": "(stereo partly specified)", "values": [{"measurement": "pIC50", "setting": "[1]", "result": "< 7.00"}]}, {"smiles": "CC(C)CCN(C=O)[C@H]1CCC2C3CC[C@H]4N(C)C(=O)CC[C@]4(C)C3CC[C@@]21C", "note": "(stereo partly specified)", "values": [{"measurement": "pIC50", "setting": "[1]", "result": "< 7.00"}, {"measurement": "pIC50", "setting": "[2]", "result": 8.66}]}, {"smiles": "CN1C(=O)CC[C@@]2(C)C1=CCC1C2CC[C@@]2(C)C1CC[C@@H]2N(C)C=O", "note": "(stereo partly specified)", "values": [{"measurement": "pIC50", "setting": "[1]", "result": "< 6.00"}, {"measurement": "pIC50", "setting": "[2]", "result": 5.72}]}, {"smiles": "CCCCN(C=O)[C@H]1CCC2C3CC[C@H]4N(C)C(=O)CC[C@]4(C)C3CC[C@@]21C", "note": "(stereo partly specified)", "values": [{"measurement": "pIC50", "setting": "[1]", "result": "< 7.00"}, {"measurement": "pIC50", "setting": "[2]", "result": 8.52}]}, {"smiles": "COc1ccc(N(C(=O)C(C)C)[C@H]2CCC3C4CC[C@H]5N(C)C(=O)CC[C@]5(C)C4CC[C@@]32C)cc1", "note": "(stereo partly specified)", "values": [{"measurement": "pIC50", "setting": "[1]", "result": "< 7.00"}, {"measurement": "pIC50", "setting": "[2]", "result": 8.26}]}, {"smiles": "CCCCCN(C(=O)c1ccccc1)[C@H]1CCC2C3CC[C@H]4N(C)C(=O)CC[C@]4(C)C3CC[C@@]21C", "note": "(stereo partly specified)", "values": [{"measurement": "pIC50", "setting": "[1]", "result": "< 7.00"}, {"measurement": "pIC50", "setting": "[2]", "result": 8.49}]}, {"smiles": "CN1C(=O)CC[C@]2(C)C3CC[C@@]4(C)C(CC[C@@H]4N(C=O)C4CC4)C3CC[C@@H]12", "note": "(stereo partly specified)", "values": [{"measurement": "pIC50", "setting": "[1]", "result": "< 7.00"}]}, {"smiles": "CCCCCN(C(=O)CCC)[C@H]1CCC2C3CC[C@H]4N(C)C(=O)CC[C@]4(C)C3CC[C@@]21C", "note": "(stereo partly specified)", "values": [{"measurement": "pIC50", "setting": "[1]", "result": "< 7.00"}, {"measurement": "pIC50", "setting": "[2]", "result": 8.48}]}, {"smiles": "CC(C)C(=O)N(c1ccc([N+](=O)[O-])cc1)[C@H]1CCC2C3CC[C@H]4N(C)C(=O)CC[C@]4(C)C3CC[C@@]21C", "note": "(stereo partly specified)", "values": [{"measurement": "pIC50", "setting": "[1]", "result": "< 6.00"}, {"measurement": "pIC50", "setting": "[2]", "result": 7.48}]}, {"smiles": "CCN(CC)C(=O)[C@H]1CC[C@H]2[C@@H]3CC[C@H]4N(C)C(=O)CC[C@]4(C)[C@H]3CC[C@]12C", "values": [{"measurement": "pIC50", "setting": "[1]", "result": 8.13}, {"measurement": "pIC50", "setting": "[2]", "result": 8.38}]}, {"smiles": "CCCCCN(C(=O)CCCCBr)[C@H]1CCC2C3CC[C@H]4N(C)C(=O)CC[C@]4(C)C3CC[C@@]21C", "note": "(stereo partly specified)", "values": [{"measurement": "pIC50", "setting": "[1]", "result": 6.00}, {"measurement": "pIC50", "setting": "[2]", "result": 8.62}]}, {"smiles": "CC(C)(C)NC(=O)[C@H]1CC[C@H]2[C@@H]3CC[C@H]4NC(=O)C=C[C@]4(C)[C@H]3CC[C@]12C", "note": "[FINASTERIDE]", "values": [{"measurement": "pIC50", "setting": "[1]", "result": 8.34}, {"measurement": "pIC50", "setting": "[2]", "result": 7.58}]}, {"smiles": "CC(C)C(=O)N(c1ccc([N+](=O)[O-])c(C(F)(F)F)c1)[C@H]1CCC2C3CC[C@H]4N(C)C(=O)CC[C@]4(C)C3CC[C@@]21C", "note": "(stereo partly specified)", "values": [{"measurement": "pIC50", "setting": "[1]", "result": "< 6.00"}, {"measurement": "pIC50", "setting": "[2]", "result": 7.22}]}, {"smiles": "COc1ccc(N(C(=O)c2ccccc2)[C@H]2CCC3C4CC[C@H]5N(C)C(=O)CC[C@]5(C)C4CC[C@@]32C)cc1", "note": "(stereo partly specified)", "values": [{"measurement": "pIC50", "setting": "[1]", "result": "< 6.00"}, {"measurement": "pIC50", "setting": "[2]", "result": 8.68}]}, {"smiles": "CC(C)N(C=O)[C@H]1CCC2C3CC[C@H]4N(C)C(=O)CC[C@]4(C)C3CC[C@@]21C", "note": "(stereo partly specified)", "values": [{"measurement": "pIC50", "setting": "[1]", "result": "< 7.00"}, {"measurement": "pIC50", "setting": "[2]", "result": 8.02}]}, {"smiles": "CCCCCCN(C=O)[C@H]1CCC2C3CC[C@H]4N(C)C(=O)CC[C@]4(C)C3CC[C@@]21C", "note": "(stereo partly specified)", "values": [{"measurement": "pIC50", "setting": "[1]", "result": "< 7.00"}, {"measurement": "pIC50", "setting": "[2]", "result": 8.14}]}, {"smiles": "CN1C(=O)CC[C@]2(C)C3CC[C@@]4(C)C(CC[C@@H]4N(C=O)C4CCCCC4)C3CC[C@@H]12", "note": "(stereo partly specified)", "values": [{"measurement": "pIC50", "setting": "[1]", "result": "< 7.00"}]}, {"smiles": "CN1C(=O)CC[C@]2(C)C3CC[C@@]4(C)C(CC[C@@H]4N(C=O)CCC(C)(C)C)C3CC[C@@H]12", "note": "(stereo partly specified)", "values": [{"measurement": "pIC50", "setting": "[1]", "result": "< 7.00"}, {"measurement": "pIC50", "setting": "[2]", "result": 8.63}]}, {"smiles": "CCCN(C=O)[C@H]1CCC2C3CC[C@H]4N(C)C(=O)CC[C@]4(C)C3CC[C@@]21C", "note": "(stereo partly specified)", "values": [{"measurement": "pIC50", "setting": "[1]", "result": "< 7.00"}, {"measurement": "pIC50", "setting": "[2]", "result": 8.29}]}, {"smiles": "CN(C=O)[C@H]1CCC2C3CC[C@H]4N(C)C(=O)CC[C@]4(C)C3CC[C@@]21C", "note": "(stereo partly specified)", "values": [{"measurement": "pIC50", "setting": "[1]", "result": 6.00}]}, {"smiles": "CCCCCCCCN(C=O)[C@H]1CCC2C3CC[C@H]4N(C)C(=O)CC[C@]4(C)C3CC[C@@]21C", "note": "(stereo partly specified)", "values": [{"measurement": "pIC50", "setting": "[1]", "result": 7.74}, {"measurement": "pIC50", "setting": "[2]", "result": 7.77}]}, {"smiles": "CN(C=O)[C@H]1CCC2C3CC[C@H]4NC(=O)CC[C@]4(C)C3CC[C@@]21C", "note": "(stereo partly specified)", "values": [{"measurement": "pIC50", "setting": "[1]", "result": "< 6.00"}, {"measurement": "pIC50", "setting": "[2]", "result": 5.43}]}, {"smiles": "CN(C=O)[C@H]1CCC2C3CC[C@H]4N(C)C(=O)C=C[C@]4(C)C3CC[C@@]21C", "note": "(stereo partly specified)", "values": [{"measurement": "pIC50", "setting": "[1]", "result": "< 6.00"}, {"measurement": "pIC50", "setting": "[2]", "result": 6.91}]}, {"smiles": "CN1C(=O)CC[C@]2(C)C3CC[C@@]4(C)C(CC[C@@H]4N(C=O)Cc4ccccc4)C3CC[C@@H]12", "note": "(stereo partly specified)", "values": [{"measurement": "pIC50", "setting": "[1]", "result": "< 7.00"}, {"measurement": "pIC50", "setting": "[2]", "result": 8.25}]}, {"smiles": "CCCCCCCN(C=O)[C@H]1CCC2C3CC[C@H]4N(C)C(=O)CC[C@]4(C)C3CC[C@@]21C", "note": "(stereo partly specified)", "values": [{"measurement": "pIC50", "setting": "[1]", "result": 7.85}, {"measurement": "pIC50", "setting": "[2]", "result": 8.02}]}, {"smiles": "CCCCCN(C(=O)CCCC)[C@H]1CCC2C3CC[C@H]4N(C)C(=O)CC[C@]4(C)C3CC[C@@]21C", "note": "(stereo partly specified)", "values": [{"measurement": "pIC50", "setting": "[1]", "result": "< 7.00"}, {"measurement": "pIC50", "setting": "[2]", "result": 8.75}]}, {"smiles": "CCCCCN(C(=O)CC)[C@H]1CCC2C3CC[C@H]4N(C)C(=O)CC[C@]4(C)C3CC[C@@]21C", "note": "(stereo partly specified)", "values": [{"measurement": "pIC50", "setting": "[1]", "result": "< 7.00"}, {"measurement": "pIC50", "setting": "[2]", "result": 8.34}]}, {"smiles": "CC(C)C(=O)N(c1ccccc1)[C@H]1CCC2C3CC[C@H]4N(C)C(=O)CC[C@]4(C)C3CC[C@@]21C", "note": "(stereo partly specified)", "values": [{"measurement": "pIC50", "setting": "[1]", "result": 6.24}, {"measurement": "pIC50", "setting": "[2]", "result": 7.98}]}, {"smiles": "CCC(CC)N(C=O)[C@H]1CCC2C3CC[C@H]4N(C)C(=O)CC[C@]4(C)C3CC[C@@]21C", "note": "(stereo partly specified)", "values": [{"measurement": "pIC50", "setting": "[1]", "result": "< 7.00"}]}, {"smiles": "CN(C=O)[C@H]1CCC2C3CC[C@H]4NC(=O)C=C[C@]4(C)C3CC[C@@]21C", "note": "(stereo partly specified)", "values": [{"measurement": "pIC50", "setting": "[1]", "result": "< 6.00"}, {"measurement": "pIC50", "setting": "[2]", "result": 6.68}]}, {"smiles": "CC(C)CN(C=O)[C@H]1CCC2C3CC[C@H]4N(C)C(=O)CC[C@]4(C)C3CC[C@@]21C", "note": "(stereo partly specified)", "values": [{"measurement": "pIC50", "setting": "[1]", "result": "< 7.00"}, {"measurement": "pIC50", "setting": "[2]", "result": 8.14}]}, {"smiles": "CN1C(=O)CC[C@]2(C)C3CC[C@@]4(C)C(CC[C@@H]4N(C(=O)c4ccccc4)c4ccccc4)C3CC[C@@H]12", "note": "(stereo partly specified)", "values": [{"measurement": "pIC50", "setting": "[1]", "result": 8.43}, {"measurement": "pIC50", "setting": "[2]", "result": 8.53}]}]}
